Experimental data published in article PMC4207547 (Journal of Medicinal Chemistry, 2014).
Values belong to the molecule of their own block, whether it stands above or below them.

Columns and labels:
[1] = biological target: T1, CXCR2 (Homo sapiens, UniProt P25025); experiment: CXCL1-stimulated Ca2+ flux in whole human neutrophils; type: cell-based; settings: for activity against CXCL1-stimulated Ca2+ flux, in words: SAR discussion; for inhibition at 5 µM: read-out: inhibition of CXCL1-mediated intracellular Ca2+ release
T1 sequence (P25025 1-360): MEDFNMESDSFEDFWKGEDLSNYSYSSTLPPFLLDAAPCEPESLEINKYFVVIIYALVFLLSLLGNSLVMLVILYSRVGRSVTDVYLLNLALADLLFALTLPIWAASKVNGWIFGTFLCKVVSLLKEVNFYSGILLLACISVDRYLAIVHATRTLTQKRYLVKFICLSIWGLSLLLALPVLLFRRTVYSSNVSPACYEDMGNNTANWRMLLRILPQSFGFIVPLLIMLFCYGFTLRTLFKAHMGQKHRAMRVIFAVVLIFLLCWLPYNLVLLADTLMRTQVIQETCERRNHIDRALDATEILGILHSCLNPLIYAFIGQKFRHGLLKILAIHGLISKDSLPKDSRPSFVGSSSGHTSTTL
How it was run: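 Human neutrophils were isolated from blood by dextran sedimentation, Histopaque 1077 gradient and hypotonic RBC lysis (>95% pure, >98% viable). Cells were loaded with FLIPR Calcium 3 dye in HEPES-buffered Ca/Mg-free HBSS with compound or 1% DMSO for 30 min at 37 °C, then resuspended in HEPES-HBSS with Ca2+/Mg2+ and challenged with CXCL1.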

[2] = system: CXCR1; settings: cited from earlier work
[3] = CXCL1-stimulated Ca2+ flux, hPMNs

fold reduction in activity relative to 7 [1, 3]: 7 fold
Molecule: O=C(Nc1ccc(OC(F)(F)F)cc1)c1ccc(SCc2ccccc2B(O)O)nc1 [Compound 54, 2-((5-(4-(Trifluoromethoxy)phenylcarbamoyl)pyridin-2-ylthio)methyl)phenylboronic acid]

activity against CXCL1-stimulated Ca2+ flux, in words ([1]; hPMNs): abrogated all activity
Molecule: O=C(O)c1ccc(NC(=O)c2ccc(SCc3ccccc3B(O)O)nc2)cc1 [Compound 55, 4-(6-(2-Boronobenzylthio)nicotinamido)benzoic acid]

activity against CXCL1-stimulated Ca2+ flux, in words ([1]; hPMNs): abrogated all activity
Molecule: O=C(Nc1ccc(-c2nn[nH]n2)cc1)c1ccc(SCc2ccccc2B(O)O)nc1 [Compound 56, 2-((5-(4-(2H-Tetrazol-5-yl)phenylcarbamoyl)pyridin-2-ylthio)methyl)phenylboronic acid]

fold reduction in activity relative to 7 [1, 3]: 14 fold
Molecule: O=C(Nc1ccncc1)c1ccc(SCc2ccccc2B(O)O)nc1 [Compound 57, 2-((5-(Pyridin-4-ylcarbamoyl)pyridin-2-ylthio)methyl)phenylboronic acid]

fold reduction in activity relative to 7 [1, 3]: 3 fold
Molecule: O=C(Nc1ccc(O)cc1)c1ccc(SCc2ccccc2B(O)O)nc1 [Compound 58, 2-((5-(4-Hydroxyphenylcarbamoyl)pyridin-2-ylthio)methyl)phenylboronic acid]

fold reduction in activity relative to 7 [1, 3]: 8 fold
Molecule: O=C(Nc1ccc(F)cn1)c1ccc(SCc2ccccc2B(O)O)nc1 [Compound 59, 2-((5-(5-Fluoropyridin-2-ylcarbamoyl)pyridin-2-ylthio)methyl)phenylboronic acid]

fold lower potency than 60 [1, 3]: 11 fold
Molecule: O=C(c1ccc(SCc2ccccc2B(O)O)nc1)N(Cc1ccncc1)c1ccc(F)cc1 [Compound 61, 2-((5-((4-Fluorophenyl)(pyridin-4-ylmethyl)carbamoyl)pyridin-2-ylthio)methyl)phenylboronic acid]

activity against CXCL1-stimulated Ca2+ flux, in words ([1]; hPMNs): completely devoid of activity
Molecule: O=C(c1ccc(SCc2ccccc2B(O)O)nc1)N(CC1CCCCN1)c1ccc(F)cc1 (stereo not shown) [Compound 62, 2-((5-((4-Fluorophenyl)(piperidin-2-ylmethyl)carbamoyl)pyridin-2-ylthio)methyl)phenylboronic acid]

activity against CXCL1-stimulated Ca2+ flux, in words ([1]; hPMNs): A similar finding
Molecule: O=C(O)CN(C(=O)c1ccc(SCc2ccccc2B(O)O)nc1)c1ccc(F)cc1 [Compound 63, 2-(6-(2-Boronobenzylthio)-N-(4-fluorophenyl)nicotinamido)acetic acid]

Further lines, the molecule ahead of its results:

Molecule: O=C(Nc1ccc(F)cc1)c1ccc(SC2CCOC2=O)nc1 (stereo not shown) [Compound 9, N-(4-Fluorophenyl)-6-(2-oxotetrahydrofuran-3-ylthio)nicotinamide]
activity against CXCL1-stimulated Ca2+ flux, in words ([1]; hPMNs): loss of activity

Molecule: O=C(Nc1ccc(F)cc1)c1ccc(SCS(=O)(=O)c2ccccc2)nc1 [Compound 10, N-(4-Fluorophenyl)-6-(phenylsulfonylmethylthio)nicotinamide]
activity against CXCL1-stimulated Ca2+ flux, in words ([1]; hPMNs): loss of activity

Molecule: O=C(Nc1ccc(F)cc1)c1ccc(SC[N+](=O)[O-])nc1 [Compound 11, N-(4-Fluorophenyl)-6-(nitromethylthio)nicotinamide]
activity against CXCL1-stimulated Ca2+ flux, in words ([1]; hPMNs): loss of activity

Molecule: CCOP(=O)(CSc1ccc(C(=O)Nc2ccc(F)cc2)cn1)OCC [Compound 12, Diethyl (5-(4-fluorophenylcarbamoyl)pyridin-2-ylthio)methylphosphonate]
activity against CXCL1-stimulated Ca2+ flux, in words ([1]; hPMNs): loss of activity

Molecule: O=C(Nc1ccc(F)cc1)c1ccc(SCC2CCCCO2)nc1 (stereo not shown) [Compound 13, N-(4-Fluorophenyl)-6-((tetrahydro-2H-pyran-2-yl)methylthio)nicotinamide]
inhibition at 5 µM [1]: > 50%

Molecule: O=C(Nc1ccc(F)cc1)c1ccc(SCc2ccncc2)nc1 [Compound 15, N-(4-Fluorophenyl)-6-(pyridin-4-ylmethylthio)nicotinamide]
inhibition at 5 µM [1]: > 50%

Molecule: O=C(Nc1ccc(F)cc1)c1ccc(SCC2CCOCC2)nc1 [Compound 17, N-(4-Fluorophenyl)-6-((tetrahydro-2H-pyran-4-yl)methylthio)nicotinamide]
inhibition at 5 µM [1]: > 50%

Molecule: O=C(Nc1ccc(F)cc1)c1ccc(SCC2CCCO2)nc1 (stereo not shown) [Compound 20, N-(4-Fluorophenyl)-6-((tetrahydrofuran-2-yl)methylthio)nicotinamide]
inhibition at 5 µM [1]: > 50%

Molecule: O=C(Nc1ccc(F)cc1)c1ccc(SCc2ccc([N+](=O)[O-])o2)nc1 [Compound 22, N-(4-Fluorophenyl)-6-((5-nitrofuran-2-yl)methylthio)nicotinamide]
inhibition at 5 µM [1]: > 50%

Molecule: O=C(Nc1ccc(F)cc1)c1ccc(SCc2ccccc2)nc1 [Compound 30, 6-(Benzylthio)-N-(4-fluorophenyl)nicotinamide]
inhibition at 5 µM [1]: > 50%

Molecule: O=C(Nc1ccc(F)cc1)c1ccc(SCc2ccc(Cl)c(Cl)c2)nc1 [Compound 43, 6-(3,4-Dichlorobenzylthio)-N-(4-fluorophenyl)nicotinamide]
inhibition at 5 µM [1]: > 50%

Molecule: O=C(Nc1ccc(F)cc1)c1ccc(Sc2ccccc2)nc1 [Compound 45, N-(4-Fluorophenyl)-6-(phenylthio)nicotinamide]
activity against CXCL1-stimulated Ca2+ flux, in words ([1]; hPMNs): loss of activity

Molecule: COC(=O)c1ccc(CSc2ccc(C(=O)Nc3ccc(F)cc3)cn2)cc1 [Compound 46, Methyl 4-((5-(4-Fluorophenylcarbamoyl)pyridin-2-ylthio)methyl)benzoate]
activity against CXCL1-stimulated Ca2+ flux, in words ([1]; hPMNs): inactive

Molecule: COC(=O)c1cccc(CSc2ccc(C(=O)Nc3ccc(F)cc3)cn2)c1 [Compound 48, Methyl 3-((5-(4-Fluorophenylcarbamoyl)pyridin-2-ylthio)methyl)benzoate]
activity against CXCL1-stimulated Ca2+ flux, in words ([1]; hPMNs): inactive

Molecule: COC(=O)c1ccccc1CSc1ccc(C(=O)Nc2ccc(F)cc2)cn1 [Compound 50, Methyl 2-((5-(4-Fluorophenylcarbamoyl)pyridin-2-ylthio)methyl)benzoate]
fold improvement in potency relative to 2-carboxylate 51 [1, 3]: 2 fold

Molecule: O=C(Nc1ccc(F)cc1)c1ccc(SCc2ccccc2-c2nn[nH]n2)nc1 [Compound 52, 6-(2-(2H-Tetrazol-5-yl)benzylthio)-N-(4-fluorophenyl)nicotinamide]
fold improvement in potency relative to 2-carboxylate 51 [1, 3]: ~10 fold

Molecule: CC1(C)OB(c2ccccc2CSc2ccc(C(=O)Nc3ccc(F)cc3)cn2)OC1(C)C [Compound 53, N-(4-Fluorophenyl)-6-(2-(4,4,5,5-tetramethyl-1,3,2-dioxaborolan-2-yl)benzylthio)nicotinamide]
fold reduction in activity relative to 7 [1, 3]: approximately 7 fold

Molecule: CC(C)Cc1ccc([C@@H](C)C(=O)NS(C)(=O)=O)cc1 [reparixin, Reparixin]
effect on CXCL8 binding to CXCR1, in words [2]: no effect

Molecule: N-(4-Fluorophenyl)-6-(4-(5-methyl-1,2,4-oxadiazol-3-yl)benzylthio)nicotinamide [Compound 18]
IC50 ([1]; inhibition of CXCL1-stimulated Ca2+ flux in whole hPMNs, mean ± standard error): > 5 µM
